The text below walks through data of ChEMBL document CHEMBL3233005 (Bioorg Med Chem Lett, 2014).

pIC50: −log10 of the molar value.

Data set [1] concerns the target T1, Aromatase (Homo sapiens, UniProt P11511).
T1 sequence (P11511 whole entry): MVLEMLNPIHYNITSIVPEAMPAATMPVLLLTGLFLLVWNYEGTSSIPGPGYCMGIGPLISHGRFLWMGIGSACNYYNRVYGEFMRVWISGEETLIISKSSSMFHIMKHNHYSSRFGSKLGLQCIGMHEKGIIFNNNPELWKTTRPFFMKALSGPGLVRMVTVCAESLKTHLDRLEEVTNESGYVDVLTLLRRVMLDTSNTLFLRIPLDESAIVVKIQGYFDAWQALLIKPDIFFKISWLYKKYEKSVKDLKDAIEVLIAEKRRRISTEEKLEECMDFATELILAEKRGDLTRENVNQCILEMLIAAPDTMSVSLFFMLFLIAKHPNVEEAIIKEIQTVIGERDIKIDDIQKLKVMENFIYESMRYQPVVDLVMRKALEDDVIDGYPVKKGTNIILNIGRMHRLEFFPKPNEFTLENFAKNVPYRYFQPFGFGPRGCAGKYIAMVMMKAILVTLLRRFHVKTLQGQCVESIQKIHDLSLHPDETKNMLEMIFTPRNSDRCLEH
Kind of data set: Inhibition of human aromatase using androstenedione as substrate assessed as remaining estrone level at 10 uM after 30 mins by LC-MS/MS analysis relative to control. The settings on record: 0.5 h, read-out: Activity. The method, boiled down:
(§1)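 cDNA-expressed human CYP19A1 supersomes at 0.05 mg/mL, with 1 µM androstenedione, 3.3 mM MgCl2 and an NADPH-generating system (glucose-6-phosphate, β-NADP+, glucose-6-phosphate dehydrogenase) in 0.1 M potassium phosphate, pH 7.4. Incubated 30 min at 37 °C, stopped with ethyl acetate plus cortisone internal standard, then liquid–liquid extraction. Estrone quantified by LC–MS/MS as % of control. Single concentration, mean of duplicates.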

For data set [2], the target named is T1, Aromatase. Kind of data set: Inhibition of human aromatase using androstenedione as substrate assessed as estrone formation at 10 uM after 30 mins by LC-MS/MS analysis. Summed up:
as §1

Consider `O=Cc1ccc(O)cc1O`, for which the activity at 10 µM in data set [1] was 91.7%.
Regarding `O=C1c2ccc(O)cc2O[C@H](c2ccc(O)c(O)c2)[C@H]1O` (relative stereo) [FUSTIN], the activity at 10 µM in data set [1] was found to be 110%.
Take `O=C(O)c1ccc(O)cc1O` [2,4-DIHYDROXYBENZOIC ACID]: the activity at 10 µM in data set [1] is 93.9%.
With `O=C1c2c(O)cc(O)cc2O[C@H](c2ccc(O)c(O)c2)[C@H]1O` [(+)-TAXIFOLIN], the activity at 10 µM in data set [1] came to 90.7%.
Consider `O=C(/C=C/c1ccc(O)c(O)c1)c1ccc(O)cc1O` [BUTEIN], for which, in data set [1], the activity at 10 µM turned out to be 87.5%.
On to `O=c1c(O)c(-c2ccc(O)c(O)c2)oc2cc(O)ccc12` [FISETIN], for which, in data set [1], the activity at 10 µM came out at 117%.
In the case of `C[C@]12CCC(=O)C(O)=C1CC[C@@H]1[C@@H]2CC[C@]2(C)C(=O)CC[C@@H]12` [FORMESTANE], the negative-log IC50 (pIC50) (as a rule, the negative decadic logarithm of the IC50, by convention in mol/L) in data set [2] was 6.33. In addition, the “inhibition (INH)” value in data set [2] (human, 0.5 h, 10 µM) is given as “Dose-dependent effect”. Moreover, the activity at 10 µM in data set [1] stood at 5.1%.
On to `O=C(O)c1cc(O)c(O)c(O)c1` [GALLIC ACID], for which the activity at 10 µM in data set [1] worked out at 112%.
For `O=C1c2ccc(O)cc2O[C@H](c2ccc(O)cc2)[C@H]1O` [GARBANZOL], the activity at 10 µM in data set [1] came to 99.3%.
As for `O=C(O)c1ccc(O)cc1` [PARABEN], in data set [1], the activity at 10 µM turned out to be 91.8%.
Consider `O=C(O)c1ccc(O)c(O)c1` [PROTOCATECHUIC ACID], for which the activity at 10 µM in data set [1] amounted to 83.5%.
With `O=c1c(O)c(-c2ccc(O)c(O)c2)oc2cc(O)cc(O)c12` [QUERCETIN], in data set [1], the activity at 10 µM is 96%.
Take `O=c1c(O)c(-c2ccc(O)cc2)oc2cc(O)ccc12` [RESOKAEMPFEROL]: the activity at 10 µM in data set [1] is 102%.
As for `Oc1cccc(O)c1` [RESORCINOL], the activity at 10 µM in data set [1] was found to be 91.8%.
Consider `O=C1/C(=C/c2ccc(O)c(O)c2)Oc2cc(O)ccc21` [SULFURETIN], for which the activity at 10 µM in data set [1] stood at 99%.
